Among the data in ChEMBL document CHEMBL1146603, “Use of a pharmacophore model to discover a new class of influenza endonuclease inhibitors” (J Med Chem, 2003) are IC50, EC50 and inhibition values, retold here.

In assay [1] the target is Polymerase acidic protein (Influenza A virus (A/Puerto Rico/8/1934(H1N1)), UniProt P03433). Put plainly: Inhibitory concentration against cap-dependent endonuclease activity of influenza virus RNP. The class given is functional, unidentified influenza virus. In a few lines:
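Gel-based cap-dependent endonuclease assay. 1 nM influenza RNP was incubated with 0.1 nM cap-labeled 20-mer G20 RNA in 50 mM Tris-HCl pH 8 with 1 mM MgCl₂, 20 mM KCl, 1 U/μL RNase inhibitor and 0.3% Triton X-100, for 5 min at 31 °C. Cleavage products were resolved on polyacrylamide gels and quantified by phosphorimager. IC50 came from dose–response curves.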

Assay [2] shares this target. The assay is described as follows: Inhibitory concentration against cap-dependent endonuclease activity of influenza A/PR/8/34 RNP. It counts as functional. Put shortly:
(§1)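 Cap-dependent transcription run on a filter plate. 10 nM RNP purified from A/PR/8/34 or B/Lee/40 virus was mixed with 0.01 mg/mL AMV RNA, 50 μM GTP, 50 μM CTP, 500 μM ATP and 5 μM [radiolabeled] UTP. Buffer was 50 mM Tris-HCl pH 8 with 100 mM KCl, 5 mM MgCl₂, 10% DMSO, 5 mM DTT and 0.2 mg/mL BSA. Incubation was 90 min at 31 °C. TCA-precipitated RNA was scintillation-counted. IC50 came from dose–response curves.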

Assay [3] deals with unidentified influenza virus. Put plainly: Effective concentration against influenza virus in MDCK cells. The class given is functional, organism-based. Put shortly:
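Antiviral dose–response read as protection of MDCK cells from influenza virus-induced cell death.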

In assay [4] the target is Polymerase acidic protein (Influenza B virus (strain B/Lee/1940), UniProt Q9QLI9). The assay is described as follows: Inhibitory concentration against cap-dependent endonuclease activity of influenza B/Lee/40 RNP. The class given is functional. In a few lines: as §1
Assay [5] concerns the target Polymerase acidic protein (Influenza A virus (A/Puerto Rico/8/1934(H1N1))) (UniProt P03433). Put plainly: Percent inhibition of cap-dependent endonuclease activity of influenza virus RNP at 100 uM. To be noted: unidentified influenza virus. It counts as functional.

Some results are limits rather than exact numbers.

A word on the IC50: it is the point on the concentration scale where inhibition reaches its midpoint. One may read the EC50 as the concentration giving half of the maximal effect. Lower therefore signals a more potent agent. By inhibition is commonly meant the percentage by which the read-out fell short of the control. Lower therefore signals a response near the control.

Sequence of Polymerase acidic protein (Q9QLI9 whole entry): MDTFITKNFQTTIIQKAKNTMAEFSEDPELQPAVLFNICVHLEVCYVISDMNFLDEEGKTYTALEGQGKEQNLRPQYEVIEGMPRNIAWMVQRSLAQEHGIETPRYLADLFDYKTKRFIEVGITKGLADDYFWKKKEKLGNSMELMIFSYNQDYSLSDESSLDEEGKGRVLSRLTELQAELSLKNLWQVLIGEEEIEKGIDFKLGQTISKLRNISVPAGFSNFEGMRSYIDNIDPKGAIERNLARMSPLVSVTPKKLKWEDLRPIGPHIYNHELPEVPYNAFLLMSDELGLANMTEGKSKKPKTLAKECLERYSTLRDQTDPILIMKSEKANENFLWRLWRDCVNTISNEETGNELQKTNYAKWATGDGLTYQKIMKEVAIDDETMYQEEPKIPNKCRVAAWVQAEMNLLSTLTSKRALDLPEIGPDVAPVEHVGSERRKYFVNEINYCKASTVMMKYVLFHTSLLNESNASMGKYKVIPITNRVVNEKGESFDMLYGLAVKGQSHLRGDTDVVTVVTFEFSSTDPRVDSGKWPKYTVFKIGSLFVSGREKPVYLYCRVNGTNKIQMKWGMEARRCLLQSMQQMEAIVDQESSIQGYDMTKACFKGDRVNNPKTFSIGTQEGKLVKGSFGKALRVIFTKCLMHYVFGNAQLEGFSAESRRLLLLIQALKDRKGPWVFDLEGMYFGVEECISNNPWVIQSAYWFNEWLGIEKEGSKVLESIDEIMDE

With `O=C1CCc2ccccc2C(=O)N1O`, the IC50 in assay [1] is more than 1000 µM.

`O=C(Nc1ccc2c(C(=O)c3ccccc3)c(O)n(O)c2c1)c1cnc2ccccc2n1` had an IC50 in assay [2] of 17 µM.

In the case of `O=c1c2nccnc2ncn1O`, the IC50 in assay [1] was more than 500 µM. For the molecule `Cc1cc(C(=O)Nc2ccc3c(C(=O)c4ccccc4)c(O)n(O)c3c2)no1`, the IC50 in assay [2] is 9.5 µM. Further, in assay [3], the EC50 is more than 100 µM. In assay [2], `CC(=O)c1c(O)n(O)c2cc(NC(=O)c3cccs3)ccc12` had an IC50 of 40 µM. In assay [2], `CCC(=O)c1c(O)n(O)c2cc(NC(=O)Nc3cccc(C(=O)O)c3)ccc12` displayed an IC50 of 10 µM. For the molecule `CC(=O)c1c(O)n(O)c2cc(NC(=O)c3ccc4ccccc4c3)ccc12`, the results for the IC50 in assay [2] and in assay [4] were 9 µM and 18 µM, respectively. Moreover, a half-maximal effect in assay [3] (EC50) was put at 21 µM.

`NN1C(=O)Cc2ccccc2C1=O` returned an IC50 in assay [1] of 800 µM. For `CC(=O)c1c(O)n(O)c2cc(NC(=O)c3cnc4ccccc4n3)ccc12`, in assay [2], half-maximal inhibition (IC50) was put at 11 µM. With `CC(=O)c1c(O)n(O)c2cc(NC(=O)/C=C/c3ccccc3Cl)ccc12`, in assay [2], 26 µM corresponded to half-maximal inhibition (IC50). In assay [2], `CCC(=O)c1c(O)n(O)c2cc(NC(=O)c3cccs3)ccc12` gave a 50% inhibitory concentration (IC50) of 35 µM.

`O=C(Nc1ccccc1)Nc1ccc2c(C(=O)c3ccccc3)c(O)n(O)c2c1` gave an IC50 in assay [2] of 29 µM. On the same count and under the same terms, the value for `O=C(Nc1ccc2c(C(=O)c3ccccc3)c(O)n(O)c2c1)c1cccs1` was 20 µM. The molecule `O=C1c2ccccc2C(=O)N1O` registered an IC50 in assay [1] of more than 500 µM.

`O=C(O)C(=O)/C=C(\O)c1ccc(C2CCCCC2)cc1` yielded an IC50 in assay [1] of 5 µM. `CCC(=O)c1c(O)n(O)c2cc(NC(=O)c3cnc4ccccc4n3)ccc12` registered a half-inhibitory concentration (IC50) in assay [2] of 10 µM. `CC(=O)c1c(O)n(O)c2cc(NC(=O)Nc3cccc(C(=O)O)c3)ccc12`: inhibition in assay [2] was half-maximal at 14 µM (IC50). `CCc1cc(OC)c(OC)c(C(=O)NC[C@@H]2CCCN2CC)c1OC` gave an IC50 in assay [2] of 32 µM. In turn, `CC(C)/C=C1\N=C(CC(C)C)C(=O)N(O)C1=O` displayed an IC50 in assay [1] of 5.5 µM. As for `O=C(Nc1cccc(C(=O)O)c1)Nc1ccc2c(C(=O)c3ccccc3)c(O)n(O)c2c1`, the IC50 in assay [2] stood at 3 µM; in assay [4], 6 µM. The molecule further came in with an EC50 in assay [3] of more than 100 µM. `COCON1C(=O)C(CC(C)C)=N/C(=C\C(C)C)C1=O` came in with an IC50 in assay [1] of more than 355 µM. Take `CC(C)CC1=N/C(=C\c2ccc(F)cc2)C(=O)NC1=O`: the IC50 in assay [1] is more than 365 µM.

As for `O=C(Nc1ccc2c(C(=O)c3ccccc3)c(O)n(O)c2c1)c1ccc2ccccc2c1`, the values for the 50% inhibitory concentration (IC50) in assay [2] and in assay [4] were 8 µM and 29 µM, respectively. In assay [3], this molecule came in with an EC50 of more than 40 µM.

`CCC(=O)c1c(O)n(O)c2cc(NC(=O)Nc3ccc(Cl)cc3)ccc12` came in with an IC50 in assay [2] of 38 µM. In assay [2], `CCC(=O)c1c(O)n(O)c2cc(NC(=O)Nc3ccccc3)ccc12` returned an IC50 of 40 µM.

On to `O=C(Nc1ccc2c(C(=O)c3ccccc3)c(O)n(O)c2c1)c1ccc(Cl)cc1Cl`, for which the IC50 in assay [2] stood at 38 µM. Still for that read-out and setting: the value for `O=C(Nc1ccc2c(C(=O)c3ccccc3)c(O)n(O)c2c1)NC1CCCCC1` was 50 µM. In assay [5], `O=C1Cc2ccccc2CN1O` registered an inhibition of 25%. In assay [1], the IC50 was determined as 100 µM.

In turn, `O=C1Cc2ccccc2CC(=O)N1O` yielded a 50% inhibitory concentration (IC50) in assay [1] of more than 1000 µM. In assay [2], `O=C(c1ccccc1)c1c(O)n(O)c2cc(NC(=O)C3CCCCC3)ccc12` returned an IC50 of 18 µM. For `O=C(NO)c1ccccc1` [BENZOHYDROXAMATE], in assay [1], the IC50 is more than 500 µM. With `CCC(=O)c1c(O)n(O)c2cc(NC(=O)Nc3ccccc3Cl)ccc12`, in assay [2], 50 µM corresponded to half-maximal inhibition (IC50).

In assay [2], `CCC(=O)c1c(O)n(O)c2cc(NC(=O)/C=C/c3ccccc3Cl)ccc12` yielded an IC50 of 8 µM.

As to `O=c1[nH]c2nccnc2c(=O)n1O`, the IC50 in assay [1] came out at 95 µM.

In assay [2], `CCC(=O)c1c(O)n(O)c2cc(NC(=O)c3ccc(Cl)cc3Cl)ccc12` registered an IC50 of 45 µM. The molecule `CON1C(=O)Cc2ccccc2C1=O` showed an IC50 in assay [1] of 710 µM.

Consider `O=C(/C=C/c1ccccc1Cl)Nc1ccc2c(C(=O)c3ccccc3)c(O)n(O)c2c1`, for which the IC50 is 9.5 µM in assay [2] and 26 µM in assay [4]. Also, the EC50 in assay [3] is more than 30 µM. Regarding `O=C(Nc1ccc2c(C(=O)c3ccccc3)c(O)n(O)c2c1)c1ccccc1`, the IC50 in assay [2] was 10 µM; in assay [4], 56 µM. Besides, the half-maximal effective concentration (EC50) in assay [3] was more than 90 µM. As for `O=C(c1ccccc1)c1c(O)n(O)c2cc(NS(=O)(=O)c3cccs3)ccc12`, half-maximal inhibition in assay [2] (IC50) was put at 48 µM.
